AHR activator: activates the human aryl hydrocarbon receptor; AID 2796; P35869; AHR-responsive luciferase reporter cells, luminescence; actives 2.5% (n = 320,000); activation, % at 5 µM; in the data active means activation above about 47%;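 further: 0% = vehicle wells and 100% = reference agonist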
GAA850 FXN act: increases GAA850 frataxin promoter reporter activity; HEK293 lucGAA850 FXN promoter luciferase reporter, 24 h; percent of 10 µM SAHA response; activation, % at 6 µM; actives 0.56% (n = 360,000);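 active means activation above the average of all compounds screened plus 3 SD, cutoff fixed separately per campaign, cut at about 7.5% in these data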;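 further: 0% = DMSO wells and 100% = 10 µM SAHA wells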
SENP1 inh: SENP1 (human) catalytic domain inhibition; Q9P0U3; inhibition, % at 10 µM; actives 0.21% (n = 360,000); recombinant SENP1 catalytic domain, CyPet-SUMO1-YPet FRET cleavage;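 active means inhibition at least 30% at 10 µM, raw YFP signal under a set limit, fluorescence ratio 0.5 to 1.5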;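 further: 0% = enzyme with DMSO and 100% = no enzyme wells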
Target sequence (Q9P0U3 419-644 limits assumed): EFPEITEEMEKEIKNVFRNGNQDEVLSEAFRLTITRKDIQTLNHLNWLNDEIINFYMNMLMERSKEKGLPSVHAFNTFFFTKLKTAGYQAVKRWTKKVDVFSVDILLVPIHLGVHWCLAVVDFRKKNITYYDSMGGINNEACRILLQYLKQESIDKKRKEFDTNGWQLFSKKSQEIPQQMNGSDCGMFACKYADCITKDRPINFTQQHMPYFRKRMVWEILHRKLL
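Assay system – human recombinant His6-tagged SENP1 catalytic domain enzyme · Input – SENP1 enzyme, 20 pM final · Buffer or medium – Tris pH 8 buffer plus EDTA, NaCl, BME, BSA, NP40, catalase · Schedule – 50 min reaction at room temperature · Technique – FRET read of cyan and yellow fluorescence · Control set – no-enzyme wells low, DMSO-plus-enzyme wells high control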
HDAC3 inh: blocks human histone deacetylase 3. O15379. recombinant HDAC3, fluorogenic peptide/trypsin coupled, fluorescence. inhibition, % at 8.3 µM. actives 0.15% (n = 320,000); in the data active means inhibition above about 26%, passing the limit was not always enough; inconclusive means no clear call, values can overlap the other calls
M18AAP inhibitor: blocks P. falciparum M18 aspartyl aminopeptidase | recombinant PfM18AAP, H-Glu-NHMec fluorogenic cleavage | inhibition, % at 7.35 µM | actives 1.2% (n = 290,000) | AID 1822;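 active means inhibition above the campaign mean inhibition over all tested compounds plus 3 SD, cut at about 28% in these data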;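 further: 0% = plate median of test compound wells and 100% = 2 mM ZnCl2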
Fh CTSL1 inh: blocks F. hepatica cathepsin L1 in PFM18AAP counter-screen; recombinant F. hepatica cathepsin L1, Z-Leu-Arg-MCA fluorescence; inhibition, % at 5.96 µM; actives 0.49% (n = 300,000); AID 1906;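 active means inhibition above the mean of all tested compounds plus 3 SD, set per screening campaign, cut at about 17% in these data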;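 further: 0% = plate median of test compound wells and 100% = 1 µM Z-Phe-Ala-diazomethylketone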
The depositor's hits bear a star. Sampled rows, rich in hits. Any-hit rate of the full collection: about 4.2%.

`Cc1c(N=C2Nc3cccc4cccc2c34)c(=O)n(-c2ccccc2)n1C` gave AHR activator 90*, GAA850 FXN act 1, SENP1 inh -30, HDAC3 inh 7, M18AAP inhibitor 7 and Fh CTSL1 inh 2.
CC1(C(=O)NS(C)(=O)=O)CCN1C(=O)C/C=C/c1ccccc1 (centres undefined) was read as GAA850 FXN act -1 and SENP1 inh 2.
`CCOC(=O)C1CCN(C(=O)CCn2c(=O)oc3ccccc32)CC1` gave GAA850 FXN act 0 and SENP1 inh 1.
COc1ccccc1NC(=O)Nc1cnccn1 was read as AHR activator -1, GAA850 FXN act 5, SENP1 inh -1, HDAC3 inh 3, M18AAP inhibitor -16 and Fh CTSL1 inh 2.
`CCN1CCN(CCCNC(=O)C2CCN(c3nnc(-n4c(C)ccc4C)s3)CC2)CC1` gave AHR activator 51*, GAA850 FXN act 2, SENP1 inh -3, HDAC3 inh 1, M18AAP inhibitor 2 and Fh CTSL1 inh 0.
For COc1cc(CCCN2CCNC[C@@H]2Cc2ccc(O)cc2)cc(OC)c1OC the results were AHR activator 1, GAA850 FXN act 3, SENP1 inh 1, HDAC3 inh -3 and Fh CTSL1 inh -1.
`Cn1cc(C(=O)C(=O)N2CCCc3ccccc32)c2ccccc21` gave AHR activator 68*, GAA850 FXN act -2, SENP1 inh -2, HDAC3 inh -1, M18AAP inhibitor 12 and Fh CTSL1 inh 3.
O=C(NCc1ccccc1F)c1ccc2c(c1)OCCO2 was read as AHR activator 1, GAA850 FXN act 3, SENP1 inh 1, HDAC3 inh -2, M18AAP inhibitor 3 and Fh CTSL1 inh -3.
For COC(=O)C1=NN(c2cccc3ccccc23)C2C(=O)N(c3ccccc3OC)C(=O)C12 (centres undefined) the results were AHR activator 6, GAA850 FXN act 0, SENP1 inh -3, HDAC3 inh 3, M18AAP inhibitor -8 and Fh CTSL1 inh 19*.
`COc1ccc(C2=NN(C(=S)Nc3ccccc3)C(c3ccccc3)C2)cc1` (centres undefined) gave AHR activator 7, GAA850 FXN act 0, SENP1 inh -2, HDAC3 inh 11, M18AAP inhibitor 0 and Fh CTSL1 inh 1.
For CC1Nc2ncnc(N3CCc4ccccc4C3)c2N(Cc2ccccc2)C1=O (centres undefined) the results were SENP1 inh 19.
`COc1cc(/C=C2\CC(C(C)(C)C)C/C(=C\c3cc(OC)c(OC)c(OC)c3)C2=O)cc(OC)c1OC` (centres undefined) gave AHR activator 1, GAA850 FXN act -7, SENP1 inh 37*, HDAC3 inh 0, M18AAP inhibitor -3 and Fh CTSL1 inh 6.
`COc1ccc(/C=C2\Sc3ccc(C(=O)NCCCN4CCCC4)cc3N(C)C2=O)cc1OC` gave AHR activator 1, GAA850 FXN act 2, SENP1 inh -2, HDAC3 inh 4, M18AAP inhibitor 4 and Fh CTSL1 inh 2.
COc1ccc(C(=O)NCCNc2nc3cc(C)cc(C)c3cc2C#N)c(OC)c1 was read as SENP1 inh -152.
Screening CCOC(=O)C1(Cc2ccccc2Cl)CCN(Cc2csc(C(C)=O)c2)CC1 returned AHR activator 4, GAA850 FXN act 0, SENP1 inh -2, HDAC3 inh 6, M18AAP inhibitor 7 and Fh CTSL1 inh 3.
`O=C1CN(C(=O)COC(=O)c2cccs2)c2ccccc2N1` gave AHR activator 10, GAA850 FXN act 2 and SENP1 inh -7.
`CN(C)/C=C/C(=O)c1cnc(-c2ccccc2Cl)s1` gave AHR activator 57*, GAA850 FXN act 3, SENP1 inh -12, HDAC3 inh 7, M18AAP inhibitor 4 and Fh CTSL1 inh 4.
c1ccc(-c2ccc(C(c3ccccc3)n3ccnc3)cc2)cc1 (centres undefined) was read as AHR activator 48*, GAA850 FXN act 2, SENP1 inh 3, HDAC3 inh 3, M18AAP inhibitor 11 and Fh CTSL1 inh 6.
CN(CCc1ccccc1)C(C(=O)c1ccc2c(c1)OCO2)c1nnnn1-c1ccccc1NC(=O)OC(C)(C)C (centres undefined) was read as SENP1 inh -4.
Cn1c(=S)n(/N=C/c2ccc3c(c2)OCO3)c2ccccc21 was read as AHR activator 58*, GAA850 FXN act 1, SENP1 inh 1, HDAC3 inh -1, M18AAP inhibitor -2 and Fh CTSL1 inh 5.
`CC(=O)c1cccc(NC(=S)N2CCN(S(=O)(=O)c3ccccc3)CC2)c1` gave GAA850 FXN act -2, SENP1 inh 0, HDAC3 inh 9 and M18AAP inhibitor -1.
`COc1ccc2c(c1)oc1c(SCc3nc4ccccc4[nH]3)nc(C)nc12` gave AHR activator 54*, GAA850 FXN act 6, SENP1 inh -15 and HDAC3 inh 11.
For COc1cc(/C=C2\SC(=S)N(NC(=O)c3ccccc3O)C2=O)ccc1O the results were AHR activator 1, GAA850 FXN act -1, SENP1 inh 59*, HDAC3 inh 7, M18AAP inhibitor 15 and Fh CTSL1 inh 5.
For CN(CC(=O)Nc1ccc(N2CCOCC2)cc1)CC(=O)Nc1ccc(N2CCOCC2)cc1 the results were AHR activator 52*, GAA850 FXN act 0, SENP1 inh 4, HDAC3 inh 8, M18AAP inhibitor -7 and Fh CTSL1 inh -1.
CCc1c(-c2ccc(OC)cc2)ncn1Cc1cccc(-c2ccccc2)c1 was read as SENP1 inh 1.
For CCC(C(=O)NC1CCCC1)N(C(=O)c1snc(C(N)=O)c1N)c1ccc(C)cc1C (centres undefined) the results were AHR activator 4, GAA850 FXN act -2, SENP1 inh -27, HDAC3 inh -12, M18AAP inhibitor -6 and Fh CTSL1 inh 5.
Screening CCCOc1ccc(C(=O)NNC(=S)NC(=O)c2cccs2)cc1 returned AHR activator 5, GAA850 FXN act -3, SENP1 inh -2, HDAC3 inh 7, M18AAP inhibitor 4 and Fh CTSL1 inh 2.
CC(=O)Nc1nc(-c2ccc(Cl)cc2)nc(C)c1C(C)=O was read as AHR activator 73*, GAA850 FXN act -2, SENP1 inh -8, HDAC3 inh 1, M18AAP inhibitor 3 and Fh CTSL1 inh 0.
Screening COc1cccc(CNC(=O)[C@@H]2CCCN2C(=O)[C@H]2CCCCN2C(=O)c2cccs2)c1 returned SENP1 inh 3.
For O=C(Nc1ccc(Cl)cc1)Nc1nc(-c2sccc2Br)cs1 the results were AHR activator 62*, GAA850 FXN act 1, SENP1 inh 3, HDAC3 inh -10, M18AAP inhibitor 1 and Fh CTSL1 inh 0.
`Cc1ccc(-c2cc(C(=O)N/N=C/c3ccco3)n[nH]2)s1` gave AHR activator 31, GAA850 FXN act 3, SENP1 inh 0, HDAC3 inh 6, M18AAP inhibitor -3 and Fh CTSL1 inh 1.

Screening results from PubChem BioAssay.
